Results gathered from unrelated publications.
Compare with care: the assays were run in different laboratories.
Cnr1: Cannabinoid receptor 1 (Cnr1, Rattus norvegicus, UniProt P20272)
Slc6a3: Sodium-dependent dopamine transporter (Slc6a3, Rattus norvegicus, UniProt P23977)
Botulinum neurotoxin type A protease: Botulinum neurotoxin type A, protease (Clostridium botulinum, UniProt P0DPI0)
NA: Neuraminidase (NA, Influenza A virus, UniProt Q9IGQ6)

| Compound | target | observed | mode | technique | setting | measurement | value |
| --- | --- | --- | --- | --- | --- | --- | --- |
| COC(=O)C(NC(=O)c1cn(CCCCCF)c2ccccc12)C(C)(C)C (stereo not shown) | Cnr1 | ligand displacement |  | radioligand | cell membranes | IC50 | 2 nM |
| CCOC(=O)C1C(OC(c2ccc(F)cc2)c2ccc(F)cc2)CC2CCC1N2CCN (racemic) | Slc6a3 | ligand displacement |  | radioligand | cell membranes | Ki | 17.2 nM |
| CC(C)(C)C(NC(=O)c1cn(CCCCCF)c2ccccc12)C(=O)O (stereo not shown) | Cnr1 | ligand displacement |  | radioligand | cell membranes | IC50 | 3340 nM |
| O=C1C=CC(=O)N1Cc1ccc(Cl)cc1Cl | Botulinum neurotoxin type A protease | enzyme activity | inhibitor |  |  | IC50 | 80000 nM |
| CN(C)CCc1c[nH]c2ccccc12 | 5-hydroxytryptamine receptor 1B (HTR1B, Homo sapiens, UniProt P28222) | ligand displacement |  | radioligand |  | Ki | 130 nM |
| CN1[C@H]2CC[C@@H]1[C@@H](c1cc(-c3ccccc3)no1)[C@H](OC(c1ccc(F)cc1)c1ccc(F)cc1)C2 | Slc6a3 | ligand displacement |  | radioligand | cell membranes | Ki | 14 nM |
| CC(C)NC(C)C(=O)c1cccc(Cl)c1 (stereo not shown) | Slc6a3 | transporter uptake | inhibitor | radiometric |  | IC50 | 537 nM |
| O=S(=O)(c1ccc(O)c2nc(Cl)ccc12)N1CCc2c(Cl)cccc21 | Botulinum neurotoxin type A protease | enzyme activity | inhibitor |  |  | IC50 | > 30000 nM |
| CC(N)C(=O)c1cccc(Cl)c1 (stereo not shown) | Slc6a3 | transporter uptake | inhibitor | radiometric |  | IC50 | 399 nM |
| CC1=CC(=O)C2(O1)C(c1cc3oc(=O)c4cc(O)c(O)cc4c3c(=O)o1)=Cc1cc(O)c(O)cc12 (stereo not shown) | NA | enzyme activity | inhibitor |  |  | IC50 | 8100 nM |
| CC(Cc1cccc(Cl)c1)NC(C)(C)C (stereo not shown) | Slc6a3 | transporter uptake | inhibitor | radiometric |  | IC50 | 938 nM |
| O=C1C=C(/C=C/c2ccc(O)c(O)c2)OC12C(c1cc3oc(=O)c4cc(O)c(O)cc4c3c(=O)o1)=Cc1cc(O)c(O)cc12 (stereo not shown) | NA | enzyme activity | inhibitor |  |  | IC50 | 8000 nM |
| CCCCCCC(C)(C)c1cc(O)c2c(c1)OC(C)(C)[C@@H]1CC=C(C)C[C@@H]21 | Cnr1 | ligand displacement |  | radioligand |  | Ki | 0.9 nM |
